Each structure is given as a SMILES string. In brackets after ≈: the same amount, converted by molar mass.

The subject of assay [1] is HT-29 cells. Kind of assay: MTT assay, cytotoxicity on HT-29 cells. It counts as cell-based, human. In short, it runs like this:
(§1)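 Cells were grown in RPMI 1640 with 10% FBS and penicillin/streptomycin at 37 °C, 5% CO2, and seeded for 24 hr. They were exposed 6 hr to peptide (1.25–100 µg/ml for IC50; 10 µg/ml for viability). MTT (5 mg/ml stock in PBS) was then added for 4 hr at 37 °C, formazan dissolved in DMSO for 30 min, and A570 read. 5-Fluorouracil served as positive control and DMSO as blank. Triplicates were run; IC50 is the mean ± SD of three experiments.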

The test system of assay [2] is HepG2 cells. Kind of assay: MTT assay, cytotoxicity on HepG2 cells. It counts as cell-based, human. In short, it runs like this:
as §1

Where [3] appears, read: MTT assay, 10 µg/ml of each peptide, 6 hr, control = 100.

`O=c1[nH]cc(F)c(=O)[nH]1` [5-Fluorouracil]: the IC50 in assay [1] (Homo sapiens, HT-29, 6 h, read-out: IC50 cell line HT-29) was 6.08 µg/mL (≈ 46.7 µM); in assay [2] (Homo sapiens, HepG2, 6 h, read-out: IC50 cell line HepG2), 3.16 µg/mL (≈ 24.3 µM). In addition, the “Viability percentage (HT-29), MTT assay” value in assay [1] (setting [3]) is on record as 9.28%. Besides, in assay [2] (setting [3]), the “Viability percentage (HepG2), MTT assay” value is given as 3.22%.

These data come from paper PMC5776435 (Iranian Journal of Basic Medical Sciences, 2018).
